A short description of data set [1]: Relative lipophilicity. The format is physicochemical. To be noted: TLC, acetone/water 2:1 mobile phase. The method, boiled down: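 Reversed-phase TLC on plates pre-dried 1 h at 105 °C, developed in acetone/water 2:1 (v/v); 1 µL of 3 mg/mL CHCl3 solution spotted. Rf averaged over five runs with varied spot positions; Rm = log[(1/Rf) − 1].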
For data set [2], the species on record is Mus musculus. Description: (§1) Dose which induced 50% of mice to fall from the rotarod. The format is functional. Summed up: (§2)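 Male Swiss mice (20–26 g, 48–54 days old), groups of 10, pretrained on a 3 cm rotarod at 8 rpm; tested 30 min after ip dosing. Failure meant falling within 2 min. TD50 by Litchfield–Wilcoxon, at least 32 animals.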
In general terms: The rotarod test checks motor coordination on a turning rod.

Data set [3] is filed under the species Mus musculus. As to the kind of experiment: Anticonvulsant activity against audiogenic seizures in DBA/2 mice (value required to prevent clonic phases of seizures). In kind it is functional. Summed up: (§3)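 DBA/2 mice (8–12 g, 22–25 days old, either sex), groups of 10, given drug or vehicle ip (50% DMSO/50% saline, 0.1 mL/10 g) 30 min before auditory stimulation; latency and incidence of seizure phases scored. ED50 per phase by Litchfield–Wilcoxon, at least 32 animals per value.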

For data set [4], the species on record is Mus musculus. Description: Anticonvulsant activity against audiogenic seizures in DBA/2 mice (value required to prevent tonic phases of seizures). The format is functional. The method, boiled down:
as §3

Data set [5] is described as follows: Therapeutic index (TD50/ED50) from the clonic phase of the audiogenic seizures. The method, boiled down: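 Ratio of rotarod TD50 (Swiss mice, 30 min after ip dosing) to ED50 for clonic phase of audiogenic seizures in DBA/2 mice (30 min after ip dosing). Both values from Litchfield–Wilcoxon fits, in µmol/kg.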
Data set [6] is filed under the species Mus musculus. As to the kind of experiment: Anticonvulsant activity against clonic phase of the audiogenic seizures after pretreatment with aniracetam in DBA/2 mice. In kind it is functional. The method, boiled down: (§4)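 DBA/2 mice (8–12 g, 22–25 days old, either sex) pretreated with aniracetam, then given the benzodiazepine ip in 50% DMSO/50% saline; sound stimulation 30 min after dosing, with clonic or tonic phase scored. ED50 by Litchfield–Wilcoxon (at least 32 animals), compared with benzodiazepine alone.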

Data set [7] concerns Mus musculus. Description: Anticonvulsant activity against clonic seizures induced by icv injection of AMPA in DBA/2 mice. In kind it is functional. The following applies: central.
The species named for data set [8] is Mus musculus. Description: Anticonvulsant activity against maximal electroshock (MES ) seizures in swiss mice. The format is functional. The method, boiled down:
(§5)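 Swiss mice dosed ip (50% DMSO/saline) 45 min before ear-clip electroshock (50 mA, 20 ms pulses, 35 Hz, 400 ms). Protection taken as abolition of tonic hindlimb extension. Four to five doses, 8–10 mice each; ED50 by Litchfield–Wilcoxon.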
For orientation: Protection in the maximal electroshock model is a classic sign of anticonvulsant action.

The species named for data set [9] is Mus musculus. Description: Anticonvulsant activity against pentylenetetrazole (PTZ)-induced seizures in swiss mice. The format is functional. The method, boiled down:
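Male Swiss mice (20–26 g, 42–48 days old) dosed ip in 50% DMSO/saline 45 min before PTZ 85 mg/kg sc (CD97); watched 30 min. Protection meant no clonic spasm lasting at least 5 s. ED50 by Litchfield–Wilcoxon.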

The species named for data set [10] is Mus musculus. Description: Anticonvulsant activity against tonic phase of the audiogenic seizures after concomitant with flumazenil at 8.24 umol dose in DBA/2 mice. The format is functional. Summed up:
(§6)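 DBA/2 mice (8–12 g, 22–25 days old, either sex) given test drug ip in 50% DMSO/50% saline together with flumazenil at the stated dose, then auditory stimulation 30 min after dosing; clonic or tonic phase scored in groups of 10. ED50 by Litchfield–Wilcoxon, at least 32 animals per value.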

For data set [11], the species on record is Mus musculus. As to the kind of experiment: Anticonvulsant activity against tonic phase of the audiogenic seizures after pretreatment with aniracetam in DBA/2 mice. The format is functional. The method, boiled down:
as §4

For data set [12], the species on record is Mus musculus. As to the kind of experiment: Anticonvulsant activity against clonic phase of the audiogenic seizures after concomitant with flumazenil at 24.72 umol dose in DBA/2 mice. The format is functional. Summed up: as §6
Data set [13] is filed under the species Mus musculus. Description: Anticonvulsant activity against clonic phase of the audiogenic seizures after concomitant with flumazenil at 8.24 umol dose in DBA/2 mice. The format is functional. The method, boiled down: as §6
For data set [14], the system named is Mus musculus. As to the kind of experiment: Anticonvulsant activity against tonic seizures induced by icv injection of AMPA in DBA/2 mice. In kind it is functional. To be noted: central.
The nature of data set [15]: as §1. The format is ADME. To be noted: mouse, in vivo. Summed up:
as §2

The species named for data set [16] is Mus musculus. As to the kind of experiment: Anticonvulsant activity against tonic phase of the audiogenic seizures after concomitant with flumazenil at 24.72 umol dose in DBA/2 mice. The format is functional. The method, boiled down: as §6
The species named for data set [17] is Mus musculus. Description: Anticonvulsant activity against maximal electroshock (MES) seizures in swiss mice. In kind it is functional. The method, boiled down: as §5

By TD50 is commonly meant the 50% point of the dose-response relation for the toxic effect studied. As usually defined, the ED50 is the midpoint of the dose-response relation.

The compound `COc1cc2c(cc1OC)C(c1ccccc1)=NN(C)C(=S)C2` showed a Rm in data set [1] of 0.282. This compound also showed a TD50 in data set [2] of 97.1 µmol/kg. Moreover, the results for the ED50 in data set [3] and in data set [4] were 30.6 µmol/kg and 24.7 µmol/kg, respectively. The selectivity ratio in data set [5] was 3.17.

With `COc1cc2c(cc1OC)C(c1ccc(N)cc1)=NNC(=O)C2`, the Rm in [1] was -0.63. Moreover, the ED50 in [6] was determined as 65.4 µmol/kg.

On to `COc1cc2c(cc1OC)C(c1ccc(N)cc1)=NN(C)C(=O)C2`, for which the Rm in data set [1] was -0.421. For the same compound, the TD50 in data set [2] turned out to be 159 µmol/kg.

In the case of `COc1cc2c(cc1OC)C(c1ccc(N)cc1)=NN=C(S)C2`, the Rm in data set [1] is -0.308. Also, the ED50 in data set [7] is 17.1 µmol/kg; in data set [8] it was 7.75 µmol/kg; in [9], 15.4 µmol/kg; in [10] it was 3.24 µmol/kg; in [11], 38.5 µmol/kg; in [12], 7.1 µmol/kg. The ED50 in [13] amounted to 6.9 µmol/kg; in data set [6] it was 46.1 µmol/kg; in [3], 6.3 µmol/kg; in data set [4] it was 3.3 µmol/kg; in [14] it was 11.9 µmol/kg; in data set [16], 3.22 µmol/kg. Besides, in data set [15], the TD50 is 42.6 µmol/kg. Also, in data set [5], the selectivity ratio worked out at 6.76.

`COc1cc2c(cc1OC)C(c1ccc([N+](=O)[O-])cc1)=NN=C(S)C2` yielded a Rm in data set [1] of 0.122. In [2], the TD50 is > 150 µmol/kg. For the same compound, the ED50 in data set [3] is 93.4 µmol/kg; in data set [4], 69.8 µmol/kg.

Take `COc1cc2c(cc1OC)C(c1ccc([N+](=O)[O-])cc1)=NN(C)C(=O)C2`: the Rm in [1] was 0.11.

For the compound `COc1cc2c(cc1OC)C(c1cccc(N)c1)=NN=C(S)C2`, the Rm in data set [1] is recorded as -0.259. The TD50 in data set [2] came out at 76.7 µmol/kg. Besides, the values for the ED50 in data set [3] and in data set [4] were 18.8 µmol/kg and 9.1 µmol/kg, respectively. For the same compound, the selectivity ratio in data set [5] was found to be 4.08.

As to `COc1cc2c(cc1OC)C(c1ccc(Br)cc1)=NN(C)C(=O)C2`, the Rm in [1] is 0.263.

With `CC1=NN=C(c2ccc(N)cc2)c2cc3c(cc2C1)OCO3` [GYKI-52466], in [1], the Rm was -0.308.

Take `COc1cc2c(cc1OC)C(c1cccc(N)c1)=NNC(=O)C2`: the Rm in data set [1] was -0.542. In data set [2], this compound returned a TD50 of 51.5 µmol/kg.

Compound `COc1cc2c(cc1OC)C(c1ccc(Br)cc1)=NN=C(S)C2` had a Rm in data set [1] of 0.269. Moreover, the TD50 in [2] was determined as 73 µmol/kg. In addition, the 50% effective dose (ED50) in [3] was found to be 52.1 µmol/kg; in data set [4], 33.3 µmol/kg. Moreover, in data set [5], the selectivity ratio stood at 1.4.

In the case of `COc1cc2c(cc1OC)C(c1cccc([N+](=O)[O-])c1)=NNC(=O)C2`, the Rm in [1] is given as -0.135.

As to `COc1cc2c(cc1OC)C(c1ccc(Cl)cc1)=NN=C(S)C2`, the Rm in data set [1] is on record as 0.244. In addition, the TD50 in data set [2] amounted to 193 µmol/kg. The ED50 is 82.4 µmol/kg in [3] and 55 µmol/kg in data set [4]. Besides, the selectivity ratio in data set [5] is 3.26.

`COc1cc2c(cc1OC)C(c1ccc(N)cc1)=NN(C)C(=S)C2`: the Rm in data set [1] was -0.072. Also, the TD50 in [2] is 130 µmol/kg. Moreover, the ED50 was 29.8 µmol/kg in data set [3] and 20.3 µmol/kg in data set [4]. Further, the selectivity ratio in data set [5] turned out to be 4.35.

As for `COc1cc2c(cc1OC)C(c1ccc([N+](=O)[O-])cc1)=NNC(=O)C2`, the Rm in data set [1] is recorded as -0.113.

`COc1cc2c(cc1OC)C(c1ccc(Cl)cc1)=NNC(=O)C2`: the Rm in [1] is 0.012. Moreover, the TD50 in [2] amounted to 240 µmol/kg.

Take `COc1cc2c(cc1OC)C(c1ccccc1)=NN(C)C(=O)C2`: the Rm in data set [1] is given as -0.003. This compound also showed a TD50 in [2] of 154 µmol/kg.

`COc1cc2c(cc1OC)C(c1ccccc1)=NNC(=O)C2`: in data set [1], the Rm is on record as -0.244. Moreover, the ED50 in data set [3] stood at 33.9 µmol/kg.

Compound `COc1cc2c(cc1OC)C(c1ccc(Br)cc1)=NNC(=O)C2` yielded a Rm in data set [1] of 0.035. The same compound showed a TD50 in data set [2] of 226 µmol/kg.

Compound `COc1cc2c(cc1OC)C(c1cccc([N+](=O)[O-])c1)=NN=C(S)C2` had a Rm in [1] of 0.092.

Compound `COc1cc2c(cc1OC)C(c1ccc([N+](=O)[O-])cc1)=NN(C)C(=S)C2` showed a Rm in [1] of 0.333. The ED50 in data set [3] is 103 µmol/kg; in data set [4] it was 81.5 µmol/kg.

`COc1cc2c(cc1OC)C(c1ccccc1)=NN=C(S)C2` displayed a Rm in data set [1] of 0.014. Moreover, the ED50 is 43.1 µmol/kg in data set [7]; 27.8 µmol/kg in data set [17]; 33.7 µmol/kg in [9]; 13.6 µmol/kg in [10]; 69.1 µmol/kg in [11]; 19.3 µmol/kg in data set [12]. Further, the ED50 in [13] came out at 22.4 µmol/kg; in data set [6], 98 µmol/kg; in data set [3], 19.7 µmol/kg; in data set [4], 15 µmol/kg; in data set [14], 31.1 µmol/kg; in data set [16], 12.6 µmol/kg. Further, the TD50 in data set [15] came out at 98.9 µmol/kg. In addition, the selectivity ratio in data set [5] was 5.02.

As for `COc1cc2c(cc1OC)C(c1ccc(Br)cc1)=NN(C)C(=S)C2`, the Rm in [1] is given as 0.575. Also, the values for the median effective dose (ED50) in data set [3] and in data set [4] were 105 µmol/kg and 60.4 µmol/kg, respectively.

The values above are taken from ChEMBL document CHEMBL1131077, “3,5-Dihydro-4H-2,3-benzodiazepine-4-thiones: a new class of AMPA receptor antagonists” (J Med Chem, 1998).
